# Screening results: PubChem BioAssay, Johns Hopkins Ion Channel Center
# A selection: hits, their analogues and other compounds. The true share with any hit is near 2.3%.
# TRPC4 inh = inhibitors of mouse TRPC4 channel, primary screen, Fluo4 calcium, HEK293 TRPC4beta/mu-opioid cells; DAMGO-evoked Fluo4 calcium flux; hits give low values; Short transient receptor potential channel 4 (Mus musculus), Q9QUQ5; B-score at 10 µM; AID 2247, 2010; 0.39% of 300,000 active;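 active = B-score over 3 SD under the library average, no early fluorescence shift, positive overall ratio signal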
#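 Assay system: TRPC4beta/mu-opioid receptor HEK293 cell line; compound dosing: single concentration per test compound; detection: Fluo4 Ca2+ flux fluorescence; evaluation: per-well B score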
# TRPC4 potent = positive allosteric modulators of TRPC4, primary screen, cell-based, mouse TRPC4beta, HEK293 mu-opioid, Fluo-4 calcium; Short transient receptor potential channel 4 (Mus musculus), Q9QUQ5; DAMGO EC20, Fluo-4 Ca2+ flux; hits give high values; B-score at 10 µM; 0.42% of 310,000 active; AID 2227, 2009;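 active = B-score of calcium response area above 5 SD of library B-scores, with initial fluorescence ratio within 5 SD of library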;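 also: B-score of integrated fluorescence ratio over time as area under calcium response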
# TRPC4 act = activators of mouse TRPC4 channel, primary screen, Fluo4 calcium, HEK293 TRPC4beta/mu-opioid cells; Short transient receptor potential channel 4 (Mus musculus), Q9QUQ5; Fluo4 calcium fluorescence; hits give high values; B-score at 10 µM; 0.49% of 310,000 active; AID 2237, 2010;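 active = B-score above 5 SD of library B-scores, and initial fluorescence ratio not above library mean plus 5 SD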;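 also: positive B-score marks a calcium rise read as TRPC4 activation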
#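 Assay system: HEK293 cells stably co-expressing mouse TRPC4beta and mu-opioid receptor / Timing: Fluo4 dye loading 45 min at room temperature, 110 s recording / Signal: Fluo4 calcium-sensitive dye fluorescence, kinetic, 1 Hz baseline / Read-out: integrated baseline-normalised fluorescence ratio, converted to per-well B score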
# TRPC6 inhibitor = mouse TRPC6 channel inhibitors, primary screen, cell-based, HEK293, membrane potential dye; ACh-evoked depolarization; hits give low values; 1.1% of 310,000 active; B-score at 10 µM;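 active = B-score under library mean minus 3 SD, initial fluorescence not abnormally high, positive integrated signal ratio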;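 also: B-score derived from integrated fluorescence ratio over the kinetic read; more negative B-score means stronger inhibition of depolarization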
# Target sequence (Q61143 whole entry, looked up): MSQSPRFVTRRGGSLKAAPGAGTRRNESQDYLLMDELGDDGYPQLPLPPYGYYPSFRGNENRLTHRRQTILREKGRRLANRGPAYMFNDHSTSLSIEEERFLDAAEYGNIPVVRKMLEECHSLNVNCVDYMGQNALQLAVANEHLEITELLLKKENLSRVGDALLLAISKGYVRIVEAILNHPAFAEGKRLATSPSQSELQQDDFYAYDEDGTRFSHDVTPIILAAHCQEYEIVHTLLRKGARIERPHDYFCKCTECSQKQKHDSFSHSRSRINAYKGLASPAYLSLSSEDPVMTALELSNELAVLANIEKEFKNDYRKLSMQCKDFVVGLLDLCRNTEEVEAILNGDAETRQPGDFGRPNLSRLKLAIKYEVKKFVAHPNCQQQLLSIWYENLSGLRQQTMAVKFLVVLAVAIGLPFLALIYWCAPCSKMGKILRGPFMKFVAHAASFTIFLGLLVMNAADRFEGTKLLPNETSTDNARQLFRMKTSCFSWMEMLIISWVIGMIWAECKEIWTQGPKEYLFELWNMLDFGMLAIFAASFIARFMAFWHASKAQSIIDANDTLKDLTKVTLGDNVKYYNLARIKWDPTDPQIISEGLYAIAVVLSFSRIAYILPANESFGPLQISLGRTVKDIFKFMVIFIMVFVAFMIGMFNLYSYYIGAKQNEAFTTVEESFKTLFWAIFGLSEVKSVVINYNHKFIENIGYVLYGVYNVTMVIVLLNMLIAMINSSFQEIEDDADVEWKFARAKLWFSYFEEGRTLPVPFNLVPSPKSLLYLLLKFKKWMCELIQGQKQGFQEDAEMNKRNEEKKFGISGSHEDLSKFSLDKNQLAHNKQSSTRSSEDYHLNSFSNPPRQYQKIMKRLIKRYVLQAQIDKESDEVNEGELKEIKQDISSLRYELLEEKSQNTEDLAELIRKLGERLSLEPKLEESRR
# TRPC6 activator = mouse TRPC6 channel activators, primary screen, cell-based, HEK293, membrane potential dye | 0.13% of 310,000 active | AID 2550, 2010 | HEK293-TRPC6 membrane potential dye fluorescence; hits give high values | B-score at 10 µM | Short transient receptor potential channel 6 (Mus musculus), Q61143;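 active = B-score of the integrated fluorescence ratio above library mean plus 3 SD, and starting fluorescence ratio within library mean plus 5 SD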;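 also: higher score means more depolarization so channel activation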
# * marks the source's active call; other numbers are inactive results; i = inactive.
SMILES,TRPC4 inh,TRPC4 potent,TRPC4 act,TRPC6 inhibitor,TRPC6 activator
CCn1c(N2CCN(C(=S)Nc3ccc(OC)cc3)CC2)nc2ccccc21,i,i,52*,i,i
O=C(Nc1cc(SCCO)cc([N+](=O)[O-])c1)c1ccc(Br)o1,-5*,i,i,i,i
COc1ccc(CCNC(=O)c2cc3c(=O)n4ccccc4nc3n(C3CCCCC3)c2=N)cc1OC,i,i,i,i,i
Cc1ccc2nc3c(c(Nc4cccc(O)c4)c2c1)CCC3,i,i,i,i,i
Cc1cccc(OCCCOc2cccc3cccnc23)c1C,i,11*,i,i,i
COc1cc(OC)cc(C(=O)NC2CCN(CC(=O)Nc3cccc4ccccc34)CC2)c1,i,i,i,i,i
O=C(COC(=O)C1=COCCO1)NC1CCCCCCC1,i,i,i,i,i
Cc1ccc(S(=O)(=O)N2Cc3ccccc3CC2C(=O)NC(C)(C)C)cc1 (stereo not given),i,i,i,i,i
Clc1ccc(-n2cc(-c3ccc(Br)cc3)[n+]3c2CCCCC3)cc1,-6*,i,i,i,i
C=CCc1ccc(OCC(O)CN2CCN(Cc3ccc(Cl)cc3)CC2)c(OC)c1 (stereo not given),i,10*,i,i,i
O=C(O)CC/C(=N\NC(=O)c1ccccc1Br)c1ccccc1,i,i,i,i,i
CCn1nc([N+](=O)[O-])c(C(C#N)c2nc3ccccc3n2C)c(Cl)c1=O (stereo not given),i,i,i,i,i
NC(=O)CCn1c(C(=O)c2cc(Cl)c(N)c(Cl)c2)c2ccccc2[n+]1[O-],i,i,i,i,i
O=C(Nc1cc(Cl)ccc1O)c1snnc1-c1ccccc1,i,i,i,i,i
O=C(O)c1ccc(NC2=C(Cl)C(=O)c3ccccc3C2=O)cc1,-5*,i,i,i,i
C=CCOc1ccc(C2C(C#N)=C(N)N(N(C)C)C3=C2C(=O)CCC3)cc1 (stereo not given),i,i,i,i,i
CCOC(=O)C1=C(N)OC2=C(C(=O)CC(C)(C)C2)C1c1ccc(CC)s1 (stereo not given),i,16*,i,i,i
CC(=O)Nc1ccc(/C=N/Nc2nc3ccccc3[nH]2)cc1,i,i,i,i,i
NC(=O)c1cc(S(=O)(=O)NCc2cccc(Br)c2)cs1,i,i,i,i,i
CCCCN(C)CCNC(=O)c1ccc(Cn2c(=S)[nH]c3ccc(Br)cc3c2=O)cc1,i,25*,i,i,i
O=C(O)c1ccccc1Nc1ccc2nonc2c1[N+](=O)[O-],i,i,i,i,i
CC(=O)c1cccc(NC(=O)N2CCC(NC(=O)C34CC5CC(CC(C5)C3)C4)CC2)c1,i,i,i,i,i
CCC(=O)NC(=S)Nc1ccc(NC(=O)COc2ccc(Cl)c(C)c2)cc1,i,i,i,i,i
C/C(=N/NC(=O)c1ccc(Cn2cccn2)o1)c1cccc(NC(=O)c2ccncc2)c1,-6*,i,62*,i,i
COc1ccc(C(=O)C2CCCN(Cc3c(C)[nH]c4ccccc34)C2)c(OC)c1 (stereo not given),i,i,i,-5*,i
SMILES,TRPC4 inh,TRPC4 potent,TRPC4 act,TRPC6 inhibitor,TRPC6 activator
Cc1cc(OCc2cc(C(=O)NCC3(C)COC3)no2)cc(C)c1Cl,-6*,i,i,i,i
Cc1ccc(S(=O)(=O)Nc2cccc(C(=O)NCC(c3ccco3)N3CCCCC3)c2)cc1F (stereo not given),-9*,i,i,i,i
COCCNC(=O)/C(C#N)=C/C=C/c1ccccc1,i,i,i,i,i
CCCCN(CC)CCCNC(=O)C1c2ccccc2C(=O)N(C)C1c1cn(C)c2ccccc12 (stereo not given),i,i,80*,i,i
COc1ccc(CN(C)CCc2ccccn2)cc1OC,i,i,i,i,i
Cc1ccc(Nc2nc3ccccc3[nH]2)nc1,i,i,108*,i,i
O=C(Nc1ccc(CN2CCOCC2)cc1)c1ccc(-c2cccc([N+](=O)[O-])c2)o1,i,i,i,i,i
O=C(CSCc1cccc(Cl)c1)N1CCN(Cc2ccc3c(c2)OCO3)CC1,-7*,i,i,i,i
O=C(CC(Nc1ccccc1)c1ccccc1)C1CC1 (stereo not given),i,i,i,i,i
COc1ccccc1C(=O)N1CCCC1(C#N)c1ccccc1 (stereo not given),i,i,i,i,i
Cc1cccc(NC(=O)c2csnn2)n1,i,i,i,i,i
O=C(Nc1cccc(C(=O)O)c1)/C(=C\c1ccc2c(c1)OCO2)NC(=O)c1ccc(Br)cc1,i,i,i,i,i
Cc1cc(C)c(N=C2SCC(=O)N2Cc2ccco2)c(C)c1,-5*,i,i,i,i
COc1ccc(-c2nc3ccccn3c2NCc2ccc3c(c2)OCO3)cc1,i,i,i,-5.3*,i
NC(C(=O)O)C(c1ccccc1)C(F)F (stereo not given),i,i,i,i,i
Cn1c(-c2ccc(F)cc2)cnc1NCc1ccc(F)cc1,-6*,i,i,i,i
COc1ccc(CCNC(=O)C2c3ccccc3C(=O)N2CCC(C)C)cc1OC (stereo not given),i,i,i,i,i
Cc1csc2c(=O)sc(NC(=O)c3cccs3)nc12,i,i,i,i,i
CCCc1cc(-c2n[nH]c(=S)n2CC(C)C)cs1,i,13*,i,i,i
CN(C)CC(CCC(CN(C)C)C(O)(c1ccccc1)c1ccccc1)C(O)(c1ccccc1)c1ccccc1 (stereo not given),-8*,i,i,i,i
CCN1CCN(Cc2ccc(NC(=O)CC3Oc4ccc(C)cc4NC3=O)cc2)CC1 (stereo not given),i,i,i,i,i
O=C(Nc1ncccn1)c1ccc(Cl)c([N+](=O)[O-])c1,i,i,i,i,i
CC[n+]1c(C=C2C=C(C)OC(C)=C2)sc2ccccc21,-8*,i,i,i,i
